Measurements taken from paper PMC10903085 (Neurotherapeutics, 2023).
“Also recorded” adds a separate entry of the source. Each block holds one molecule with its values, some of them ahead of it.

Columns and labels:
primary rat neurons = assay: Modified MTT assay of Aβ toxicity in primary neurons; type: cell-based; conditions: compound 0.3, 3 or 15 μM, 90-min pretreatment, 2.5 μM Aβ, 24 h
Fyn [1] = molecular target: Fyn (Homo sapiens, UniProt P06241); assay: Custom kinase panel for Fyn; type: binding; conditions: 3 μM; activity defined as <35 % of control
Tau-BIN1SH3 interaction = Tau-BIN1SH3 interaction (Homo sapiens, UniProt P10636); assay: Tau-Flag PLA, Tau-BIN1SH3 in HEK-293 cells; type: cell-based; conditions: 15 μM
How it was run: (§1)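 HEK-293 cells on PDL/laminin coverslips in DMEM with 10 % FBS were co-transfected (Fugene) with 125 ng human 4R2N Tau-mKate2 and 500 ng GST-SH3-Flag plasmid for the relevant SH3 domain. After 24 h, test compound was added at 15 μM final, and cells were fixed 24 h later. PLA used Tau (1:1000) and Flag (1:1000) antibodies, with puncta quantified by thresholding.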

Tau-FynSH3 interaction [2] = molecular target: T1, Tau-FynSH3 interaction (Homo sapiens, UniProt P10636); assay: Tau-Flag PLA, Tau-FynSH3 in HEK-293 cells; type: cell-based; conditions: HEK293, read-out: Inhibition of Tau-FynSH3 interaction (PLA)
How it was run: as §1

Tau-SrcSH3 interaction = Tau-SrcSH3 interaction (Homo sapiens, UniProt P10636); assay: Tau-Flag PLA, Tau-SrcSH3 in HEK-293 cells; type: cell-based; conditions: 15 μM
How it was run: as §1

Tau-PxxP5/6 = Tau-PxxP5/6 (Homo sapiens, UniProt P10636); assay: Isothermal titration calorimetry with Tau-PxxP5/6 peptide; type: binding; conditions: 25 °C
How it was run: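 Calorimetric titration at 25 °C in 5 % DMSO. About 120 μM Tau-PxxP5/6 peptide sat in the cell and 1 mM test compound in the syringe. Sixteen 2.5 μL injections were made. Mixing heat from titrant into buffer alone was used as background, and the normalised heat was fitted to a one-set-of-sites model.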

FynSH3 = FynSH3 (Homo sapiens, UniProt P06241); assay: Isothermal titration calorimetry with FynSH3; type: binding; conditions: 25 °C
How it was run: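 Purified human FynSH3 from E. coli was dialysed at 4 °C into 20 mM Tris, 150 mM NaCl, pH 8.0, quantified by A280 and brought to 5 % DMSO. The cell held ~120 μM FynSH3 and the syringe 1 mM test compound. Sixteen 2.5 μL injections were made at 25 °C. Titrant-into-buffer heat was used as background, and data were fitted to a one-set-of-sites model.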

Tau-Fyn interaction = assay: Endogenous Tau-Fyn PLA in primary neurons; type: cell-based, rat; conditions: 24 h
How it was run: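 Rat hippocampal neurons (E19 Sprague-Dawley embryos) grown on coated coverslips to DIV20, treated with test compound or vehicle, and fixed in PFA 24 h later. Cells were permeabilised in 0.25 % Triton X-100 and blocked in 5 % NGS. Tau (1:1000) and Fyn (1:250) antibodies were applied overnight at 4 °C, then Duolink PLA was run. Thresholded puncta were counted from 5–7 images per coverslip and normalised to vehicle slides; analysis was blinded.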

Tau-LckSH3 interaction = Tau-LckSH3 interaction (Homo sapiens, UniProt P10636); assay: Tau-Flag PLA, Tau-LckSH3 in HEK-293 cells; type: cell-based; conditions: 15 μM
How it was run: as §1

Tau = assay: Western blot of Tau levels in primary neurons; type: cell-based, rat; conditions: 15 μM, 24 h
How it was run: (§2)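 Rat primary neurons at DIV13 were treated with 15 μM test compound or vehicle for 24 h. They were lysed in Tris/NaCl/EDTA buffer containing SDS, Triton and deoxycholate. 5 μg protein (Bradford) was run on 4–12 % bis-tris/MOPS gels and blotted to PVDF. Blots were probed overnight at 4 °C for Fyn (1:1000), then GAPDH (1:5000), stripped and reprobed for Tau (1:10,000). Infrared detection was used, with densitometry.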

[3] = Oral administration, brain and plasma concentrations; type: in vivo, mouse; conditions: male CD1 mice, PO 5 mg/kg, 1 h, 2 h, 4 h post-treatment
How it was run: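 Male CD1 mice received test compound orally at 5 mg/kg, formulated at 1 mg/mL in 10 % NMP, 60 % PEG400 and 30 % saline. Brain and plasma levels were measured by HPLC-MS at 1, 2 and 4 h after dosing, and the brain/plasma ratio was taken from these.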

Fyn [4] = assay: Western blot of Fyn levels in primary neurons; type: cell-based, rat; conditions: 15 μM, 24 h
How it was run: as §2

primary neurons = assay: Multi-electrode array, Aβ-induced network hyperexcitability; type: cell-based, rat; conditions: 1 h pretreatment, 500 nM Aβ oligomers, 4 h
Tau-tubulin interaction = assay: Tau-tubulin PLA in untransfected HEK-293 cells; type: cell-based, human; conditions: 15 μM, 24 h
How it was run: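 Untransfected HEK-293 cells were grown 48 h, then exposed to 15 μM test compound for 24 h and fixed. PLA for endogenous Tau–α-tubulin proximity used Tau (1:1000) and α-tubulin (1:2000) primary antibodies, with the permeabilisation, blocking, probe, ligation and amplification steps of the neuronal PLA.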

97 kinases = assay: Eurofins DiscoverX ScanEDGE kinase panel; type: binding; conditions: 3 μM; activity defined as <35 % of control
Tau-FynSH3 interaction [5] = molecular target: T1, Tau-FynSH3 interaction; assay: Tau-FynSH3 AlphaScreen; type: binding; conditions: left-hand phenyl ring removed
SFK = conditions: cited from earlier work
Sam68(PxxP)-FynSH3 = conditions: cited from earlier work
[6] = Metabolic stability in mouse liver microsomes; type: in vitro ADME
[7] = Phase IIa clinical trial, tolerable dose; cited from earlier work

T1 sequence (P10636 1-441 isoform P10636-8): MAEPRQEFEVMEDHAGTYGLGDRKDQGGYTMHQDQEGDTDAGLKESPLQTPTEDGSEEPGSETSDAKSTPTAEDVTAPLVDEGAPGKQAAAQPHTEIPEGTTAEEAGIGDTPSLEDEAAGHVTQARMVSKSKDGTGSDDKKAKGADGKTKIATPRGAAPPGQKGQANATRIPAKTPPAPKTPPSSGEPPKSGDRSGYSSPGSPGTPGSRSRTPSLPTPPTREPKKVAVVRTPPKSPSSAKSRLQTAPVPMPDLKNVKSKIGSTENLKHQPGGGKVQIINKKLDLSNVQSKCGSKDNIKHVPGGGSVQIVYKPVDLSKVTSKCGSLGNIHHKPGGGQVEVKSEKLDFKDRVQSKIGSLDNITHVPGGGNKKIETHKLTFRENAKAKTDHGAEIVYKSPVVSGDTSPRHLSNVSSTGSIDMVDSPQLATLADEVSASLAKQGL
FynSH3, sequence (P06241 82-143 limits assumed): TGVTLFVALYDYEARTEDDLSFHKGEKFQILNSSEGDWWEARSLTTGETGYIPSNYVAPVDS
Fyn (Homo sapiens, UniProt P06241), sequence (P06241 whole entry): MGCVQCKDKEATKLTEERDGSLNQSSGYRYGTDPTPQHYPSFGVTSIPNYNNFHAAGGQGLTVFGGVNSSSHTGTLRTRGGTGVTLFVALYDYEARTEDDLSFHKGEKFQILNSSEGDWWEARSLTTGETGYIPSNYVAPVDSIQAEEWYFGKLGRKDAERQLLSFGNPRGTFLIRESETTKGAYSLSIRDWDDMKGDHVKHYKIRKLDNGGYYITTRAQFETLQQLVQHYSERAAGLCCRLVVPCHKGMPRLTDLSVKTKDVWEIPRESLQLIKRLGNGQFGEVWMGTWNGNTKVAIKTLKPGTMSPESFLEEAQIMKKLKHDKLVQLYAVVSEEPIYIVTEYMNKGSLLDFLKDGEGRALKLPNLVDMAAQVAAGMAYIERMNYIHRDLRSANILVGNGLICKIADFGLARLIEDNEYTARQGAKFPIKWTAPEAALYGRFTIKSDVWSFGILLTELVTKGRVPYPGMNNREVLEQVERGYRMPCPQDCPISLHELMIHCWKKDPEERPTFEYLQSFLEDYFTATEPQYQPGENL
Tau-LckSH3 interaction, sequence (P10636 1-441 isoform P10636-8): as the sequence (P10636 1-441 isoform P10636-8) above
Tau-BIN1SH3 interaction, sequence (P10636 1-441 isoform P10636-8): as above
Tau-SrcSH3 interaction, sequence (P10636 1-441 isoform P10636-8): as above

Molecule: Cc1ccc2c(c1)SCC(=O)N2CC(=O)Nc1nnc(-c2ccccn2)[nH]1 [SRI-39488, 2-(7-methyl-3-oxo-2,3-dihydro-4H-benzo[b][1,4]thiazin-4-yl)-N-(5-(pyridin-2-yl)-4H-1,2,4-triazol-3-yl)acetamide]
Amelioration of Aβ toxicity in modified MTT assay (primary rat neurons): inhibited Aβ toxicity

Molecule: O=C(CN1CCOCC1)Nc1nnc(-c2ccccn2)[nH]1 [SRI-43143, 2-Morpholino-N-(5-(pyridin-2-yl)-4H-1,2,4-triazol-3-yl)acetamide]
Reduction of AlphaScreen activity relative to SRI-39669 (Tau-FynSH3 interaction [5]): 8–10 fold

Molecule: UCS15A
Inhibition of SFK kinase activity (SFK): does not inhibit SFK kinase activity | Inhibition of Sam68(PxxP)-FynSH3 interaction (Sam68(PxxP)-FynSH3): inhibited

Molecule: CN1CCN(CCOc2cc(OC3CCOCC3)c3c(Nc4c(Cl)ccc5c4OCO5)ncnc3c2)CC1 [saracatinib]
Clinical benefit in AD [7]: no clinical benefit

Molecule: O=C(CN1CCCCC1)Nc1nnc(-c2ccccn2)[nH]1 [SRI-43142, 2-(piperidin-1-yl)-N-(5-(pyridin-2-yl)-4H-1,2,4-triazol-3-yl)acetamide]
Reduction of AlphaScreen activity relative to SRI-39669 (Tau-FynSH3 interaction [5]): 8–10 fold

Molecule: O=C(CN1C(=O)CSc2cc(Cl)ccc21)Nc1nnc(-c2ccccn2)[nH]1 [SRI-39211, 2-(7-chloro-3-oxo-2,3-dihydro-4H-benzo[b][1,4]thiazin-4-yl)-N-(5-(pyridin-2-yl)-4H-1,2,4-triazol-3-yl)acetamide]
Amelioration of Aβ toxicity in modified MTT assay (primary rat neurons): inhibited Aβ toxicity

Molecule: O=C(CN1CCCc2ccccc21)Nc1nnc(-c2ccccn2)[nH]1 [SRI-42654, 2-(3,4-Dihydroquinolin-1(2H)-yl)-N-(5-(pyridin-2-yl)-4H-1,2,4-triazol-3-yl)acetamide]
Amelioration of Aβ toxicity in modified MTT assay (primary rat neurons): inhibited Aβ toxicity

The next lines start with results.

Inhibition of Fyn kinase (Fyn [1]): did not inhibit | Inhibition of Tau-BIN1 SH3 interaction (PLA) (Tau-BIN1SH3 interaction): moderately inhibited | inhibition at 15 µM (Tau-FynSH3 interaction [2]): 37% | Inhibition of Tau-SrcSH3 interaction (PLA) (Tau-SrcSH3 interaction): did not significantly inhibit | Interaction with Tau-PxxP5/6 peptide by ITC (Tau-PxxP5/6): no interaction | Binding to FynSH3 by ITC (FynSH3): did not bind FynSH3 | Inhibition of Tau-LckSH3 interaction (PLA) (Tau-LckSH3 interaction): strongly inhibited | Detection in plasma and brain after oral administration [3]: observed in both plasma and brain | Inhibition of any of the 97 kinases (97 kinases): did not inhibit
Molecule: O=C(CN1CCOc2ccccc21)Nc1nnc(-c2ccccn2)[nH]1 [SRI-42667, 2-(2,3-Dihydro-4H-benzo[b][1,4]oxazin-4-yl)-N-(5-(pyridin-2-yl)-4H-1,2,4-triazol-3-yl)acetamide]
Amelioration of Aβ toxicity in modified MTT assay (primary rat neurons): ameliorates Aβ toxicity; also recorded: inhibited Aβ toxicity | Reduction of endogenous Tau-Fyn PLA (Tau-Fyn interaction; 3 μM): reduces endogenous Tau-Fyn PLA | Reduction of endogenous Tau-Fyn PLA (Tau-Fyn interaction; 15 μM): reduces endogenous Tau-Fyn PLA | Tau levels (Tau): does not reduce | Fyn levels (Fyn [4]): does not reduce | Prevention of Aβ-induced network hyperexcitability (MEA) (primary neurons; 3 μM): prevented Aβ-induced network hyperexcitability | Prevention of Aβ-induced network hyperexcitability (MEA) (primary neurons; 15 μM): prevented Aβ-induced network hyperexcitability | Inhibition of Tau-tubulin interaction (PLA) (Tau-tubulin interaction): does not inhibit Tau-tubulin interaction

half-life [6]: 2.43 h
Molecule: O=C(CN1C(=O)CSc2cc(F)ccc21)Nc1nnc(-c2ccccn2)[nH]1 [SRI-39210, 2-(7-fluoro-3-oxo-2,3-dihydro-4H-benzo[b][1,4]thiazin-4-yl)-N-(5-(pyridin-2-yl)-4H-1,2,4-triazol-3-yl)acetamide]
Amelioration of Aβ toxicity in modified MTT assay (primary rat neurons): inhibited Aβ toxicity | Detection in plasma and brain after oral administration [3]: able to detect SRI-39210 in plasma, it did not cross the BBB and was not present in brain

Detection in plasma and brain after oral administration [3]: detected in both plasma and brain
Molecule: O=C(CN1CCSc2ccccc21)Nc1nnc(-c2ccccn2)[nH]1 [SRI-39669, 2-(2,3-dihydro-4H-benzo[b][1,4]thiazin-4-yl)-N-(5-(pyridin-2-yl)-4H-1,2,4-triazol-3-yl)acetamide]
